One block for each compound: values may come before it.
How the values were obtained:
Format in all cases: functional, cell-based
[1] = molecular target: T1, ATP-dependent translocase ABCB1 (Homo sapiens, UniProt P08183); assay: TP_TRANSPORTER: increase in saquinavir intracellular accumulation of Tangeretin at a concentration of 20uM in LLC-GA5-COL150 cells; conditions: pig, llc-ga5-col150, 20 µM
Procedure, shortened: (§1)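 LLC-GA5-COL150 (human MDR1-transfected LLC-PK1; colchicine withdrawn 6 h before assay) and LLC-PK1 control cells were grown 3 days in four-well dishes. Uptake of 5 µM [¹⁴C]saquinavir ± inhibitor ran 90 min in pH 7.4 HEPES buffer at 37°C and was stopped with ice-cold washes. Cell/medium ratio was normalised to Lowry protein. Potentiation ratio = % of control (MDR1 cells) / % of control (LLC-PK1) × 100; mean ± s.e.m. of three experiments.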

[2] = molecular target: T1, ATP-dependent translocase ABCB1; assay: TP_TRANSPORTER: increase in Vinblastine intracellular accumulation of Tangeretin at a concentration of 20uM in LLC-GA5-COL150 cells; conditions: pig, llc-ga5-col150, 20 µM
Procedure, shortened: (§2)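 LLC-GA5-COL150 (LLC-PK1 transfected with human MDR1; grown with 150 ng ml⁻¹ colchicine, withdrawn 6 h before assay) and parental LLC-PK1 seeded in four-well dishes and grown 3 days. Cells were incubated 90 min with 20 nM [³H]vinblastine ± inhibitor in HEPES buffer, pH 7.4, 37°C, then washed in ice-cold buffer. Read-out was cell/medium ratio per mg protein (Lowry) by scintillation. Uptake potentiation ratio = % of control in transfectant / % of control in LLC-PK1 × 100; mean ± s.e.m., n=3.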

[3] = molecular target: T1, ATP-dependent translocase ABCB1; assay: TP_TRANSPORTER: increase in saquinavir intracellular accumulation of 6',7'-Dihydroxybergamottin at a concentration of 20uM in LLC-GA5-COL150 cells; conditions: pig, llc-ga5-col150, 20 µM; procedure, shortened: as §1
[4] = molecular target: T1, ATP-dependent translocase ABCB1; assay: TP_TRANSPORTER: increase in Vinblastine intracellular accumulation of 6',7'-Dihydroxybergamottin at a concentration of 20uM in LLC-GA5-COL150 cells; conditions: pig, llc-ga5-col150, 20 µM; procedure, shortened: as §2
[5] = molecular target: T1, ATP-dependent translocase ABCB1; assay: TP_TRANSPORTER: increase in Vinblastine intracellular accumulation in the presence of Bergamottin at 20uM in LLC-GA5-COL150 cells; conditions: pig, llc-ga5-col150, 20 µM; procedure, shortened: as §2
[6] = molecular target: T1, ATP-dependent translocase ABCB1; assay: TP_TRANSPORTER: increase in saquinavir intracellular accumulation in the presence of Sulfinpyrazone at 5mM in LLC-GA5-COL150 cells; conditions: pig, llc-ga5-col150, 5000 µM; procedure, shortened: as §1
[7] = molecular target: T1, ATP-dependent translocase ABCB1; assay: TP_TRANSPORTER: increase in Vinblastine intracellular accumulation in the presence of Sulfinpyrazone at 5mM in LLC-GA5-COL150 cells; conditions: pig, llc-ga5-col150, 5000 µM; procedure, shortened: as §2
[8] = molecular target: T1, ATP-dependent translocase ABCB1; assay: TP_TRANSPORTER: increase in saquinavir intracellular accumulation in the presence of Probenecid at 5mM in LLC-GA5-COL150 cells; conditions: pig, llc-ga5-col150, 5000 µM; procedure, shortened: as §1
[9] = molecular target: T1, ATP-dependent translocase ABCB1; assay: TP_TRANSPORTER: increase in Vinblastine intracellular accumulation in the presence of Probenecid at 5mM in LLC-GA5-COL150 cells; conditions: pig, llc-ga5-col150, 5000 µM; procedure, shortened: as §2
[10] = molecular target: T1, ATP-dependent translocase ABCB1; assay: TP_TRANSPORTER: increase in Vinblastine intracellular accumulation in the presence of MK-571 at 50uM in LLC-GA5-COL150 cells; conditions: pig, llc-ga5-col150, 50 µM; procedure, shortened: as §2
[11] = molecular target: T1, ATP-dependent translocase ABCB1; assay: TP_TRANSPORTER: increase in saquinavir intracellular accumulation in the presence of Nobiletin at 20uM in LLC-GA5-COL150 cells; conditions: pig, llc-ga5-col150, 20 µM; procedure, shortened: as §1
[12] = molecular target: T1, ATP-dependent translocase ABCB1; assay: TP_TRANSPORTER: increase in Vinblastine intracellular accumulation of Nobiletin at a concentration of 20uM in LLC-GA5-COL150 cells; conditions: pig, llc-ga5-col150, 20 µM; procedure, shortened: as §2

T1 sequence (P08183 whole entry): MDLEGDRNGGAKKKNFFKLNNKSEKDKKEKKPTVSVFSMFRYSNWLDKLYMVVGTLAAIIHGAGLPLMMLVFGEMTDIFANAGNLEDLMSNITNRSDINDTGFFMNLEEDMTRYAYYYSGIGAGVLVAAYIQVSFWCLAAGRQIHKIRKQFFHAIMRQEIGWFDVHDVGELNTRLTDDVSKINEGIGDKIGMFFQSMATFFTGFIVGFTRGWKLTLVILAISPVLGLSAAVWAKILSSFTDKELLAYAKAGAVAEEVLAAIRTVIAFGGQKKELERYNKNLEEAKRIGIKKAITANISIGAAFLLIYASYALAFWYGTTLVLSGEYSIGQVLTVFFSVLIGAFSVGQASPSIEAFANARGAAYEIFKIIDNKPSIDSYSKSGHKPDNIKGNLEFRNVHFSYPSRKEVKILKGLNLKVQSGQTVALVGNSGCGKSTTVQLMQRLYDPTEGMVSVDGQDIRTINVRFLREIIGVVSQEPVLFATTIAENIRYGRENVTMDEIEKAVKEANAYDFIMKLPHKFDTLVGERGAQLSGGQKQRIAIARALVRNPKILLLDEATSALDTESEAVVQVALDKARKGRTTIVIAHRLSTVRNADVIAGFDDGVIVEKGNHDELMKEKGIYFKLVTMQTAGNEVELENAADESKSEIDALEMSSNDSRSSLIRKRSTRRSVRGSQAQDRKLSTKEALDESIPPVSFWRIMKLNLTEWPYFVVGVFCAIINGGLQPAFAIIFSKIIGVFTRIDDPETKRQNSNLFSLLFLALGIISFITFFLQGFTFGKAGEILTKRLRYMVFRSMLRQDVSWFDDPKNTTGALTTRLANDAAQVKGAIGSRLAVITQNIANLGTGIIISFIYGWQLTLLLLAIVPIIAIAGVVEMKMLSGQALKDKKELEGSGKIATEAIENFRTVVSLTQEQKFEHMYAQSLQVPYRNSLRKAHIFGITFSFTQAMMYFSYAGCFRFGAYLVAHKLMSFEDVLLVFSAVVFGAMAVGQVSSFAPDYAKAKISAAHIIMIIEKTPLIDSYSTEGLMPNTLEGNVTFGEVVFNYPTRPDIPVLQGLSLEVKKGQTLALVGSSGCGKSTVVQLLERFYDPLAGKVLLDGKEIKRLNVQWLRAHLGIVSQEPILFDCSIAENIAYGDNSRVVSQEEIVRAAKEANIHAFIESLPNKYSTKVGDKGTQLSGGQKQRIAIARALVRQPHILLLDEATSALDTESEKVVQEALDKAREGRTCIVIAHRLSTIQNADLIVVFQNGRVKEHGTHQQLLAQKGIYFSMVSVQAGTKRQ

Activity [1]: inhibitor [+] | Activity [2]: inhibitor [+]
Structure (SMILES): COc1ccc(-c2cc(=O)c3c(OC)c(OC)c(OC)c(OC)c3o2)cc1 [TANGERETIN]

Activity [3]: inhibitor [+] | Activity [4]: inhibitor [+]
Structure (SMILES): C/C(=C\COc1c2ccoc2cc2oc(=O)ccc12)CC[C@@H](O)C(C)(C)O

Activity [5]: is not an inhibitor [-]
Structure (SMILES): CC(C)=CCC/C(C)=C/COc1c2ccoc2cc2oc(=O)ccc12 [BERGAMOTTIN]

Activity [6]: is not an inhibitor [-] | Activity [7]: is not an inhibitor [-]
Structure (SMILES): O=C1C(CC[S+]([O-])c2ccccc2)C(=O)N(c2ccccc2)N1c1ccccc1 (configuration not stated) [SULFINPYRAZONE]

Activity [8]: is not an inhibitor [-] | Activity [9]: is not an inhibitor [-]
Structure (SMILES): CCCN(CCC)S(=O)(=O)c1ccc(C(=O)O)cc1 [PROBENECID]

Activity [10]: is not an inhibitor [-]
Structure (SMILES): CN(C)C(=O)CCSC(SCCC(=O)O)c1cccc(/C=C/c2ccc3ccc(Cl)cc3n2)c1 (configuration not stated) [MK-571]

Activity [11]: is not an inhibitor [-] | Activity [12]: inhibitor [+]
Structure (SMILES): COc1ccc(-c2cc(=O)c3c(OC)c(OC)c(OC)c(OC)c3o2)cc1OC [NOBILETIN]

— ChEMBL document CHEMBL2073766, “Effects of grapefruit juice and orange juice components on P-glycoprotein- and MRP2-mediated drug efflux” (Br J Pharmacol, 2004)
